# Assay outcomes deposited in PubChem BioAssay by several laboratories.
# Shown are actives, neighbours in structure and some others; about 5% of the full set was active somewhere.
# CSC inhib – cancer stem cell inhibition; cancer stem cell-like cells viability, luminescence; inhibition, % at 7.5 µM; 1.1% of 300,000 active; AID 2717; in the data active means inhibition above about 75%; inconclusive means no clear call, values can overlap the other calls; tested in HMLE shEcad cells
# CHOP UPR activ – activators of apoptotic arm of unfolded protein response (CHOP); CHO-CHOP luciferase reporter, UPR activation, luminescence; percent of tunicamycin response over DMSO baseline; activation, % at 10 µM; 0.34% of 330,000 active; AID 449763;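 active means at 10 µM dose, activation of 40% or more, normalized to positive control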
#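 Material: CHO-CHOP cells, stable luciferase reporter of PERK-eIF2a-CHOP signalling; quantity: 500 reporter cells seeded per well; buffer or medium: F12 medium containing 10% fetal bovine serum; compound: one dose, 10 µM in 0.5% DMSO; incubation: 6 h compound treatment, 37 °C; measured by: Steady-Glo luciferase luminescence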
# XBP1 UPR activ – activators of adaptive arm of unfolded protein response (XBP1); CHO-XBP1 luciferase reporter, IRE1-XBP1 UPR activation, luminescence; percent of tunicamycin response, DMSO as zero; activation, % at 20 µM; 0.33% of 330,000 active; AID 463104;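 active means versus positive control, 20 µM dose yields 30% or more activation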
#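 Material: CHO-XBP1 cells stably carrying IRE1-XBP1-driven luciferase reporter | Medium: F12 with 10% serum | Compound dosing: 20 µM single concentration, DMSO 1% | Incubation: Overnight seeding at 37 °C, 6 h compound treatment at 37 °C | Detection: Steady-Glo luminescence read | Read-out basis: % activation of reporter signal versus tunicamycin and DMSO controls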
# Beta cell apopt – blocks beta cell apoptosis | protection from apoptosis, % (test concentration not listed) | 0.8% of 300,000 active | AID 435005 | INS-1E cytokine-induced death, ATP luminescence, 48 h; percent of positive-control rescue, neutral wells zero;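 active means Every replicate reaches about 75%, or at least half do and their mean reaches it too, limit read from the data; inconclusive means At least half of replicates reach the limit but their mean does not; inactive means Under half of replicates reach the limit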;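 further: higher means more ATP so stronger rescue from cytokine killing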
# T cruzi inh – T. cruzi replication inhibition. T. cruzi beta-gal in NIH3T3, luminescence, 90 h. inhibition, % (test concentration not listed). 1.4% of 300,000 active;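 active means mean inhibition across valid replicates above about 55%, limit read from the data; inconclusive means mean below that limit but half or more replicates reach it; inactive means mean below it, under half of replicates reach it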;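 further: signal also drops with host cell toxicity which is not excluded here; higher percent means less beta-gal luminescence so fewer parasites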
#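 Material: NIH/3T3 host cells with β-galactosidase reporter T. cruzi; Input: 5,000 host fibroblasts per well; Medium: DMEM, 2% fetal bovine serum; Compound: 50 nL DMSO compound solution per well; Schedule: 3 h host attachment, then at least 90 h co-culture; Detection: luminescent β-galactosidase signal after 60 min lysis.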
# Mdm2-MdmX inh – human Mdm2/MdmX binding inhibition; SaOS-2 split-luciferase Mdm2/MdmX complementation, luminescence; inhibition, % at 8 µM; AID 485346; O15151+Q00987; 3% of 330,000 active;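 active means inhibition of at least 50% at 8 µM in the primary screen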
# Target sequence (O15151 whole entry, looked up): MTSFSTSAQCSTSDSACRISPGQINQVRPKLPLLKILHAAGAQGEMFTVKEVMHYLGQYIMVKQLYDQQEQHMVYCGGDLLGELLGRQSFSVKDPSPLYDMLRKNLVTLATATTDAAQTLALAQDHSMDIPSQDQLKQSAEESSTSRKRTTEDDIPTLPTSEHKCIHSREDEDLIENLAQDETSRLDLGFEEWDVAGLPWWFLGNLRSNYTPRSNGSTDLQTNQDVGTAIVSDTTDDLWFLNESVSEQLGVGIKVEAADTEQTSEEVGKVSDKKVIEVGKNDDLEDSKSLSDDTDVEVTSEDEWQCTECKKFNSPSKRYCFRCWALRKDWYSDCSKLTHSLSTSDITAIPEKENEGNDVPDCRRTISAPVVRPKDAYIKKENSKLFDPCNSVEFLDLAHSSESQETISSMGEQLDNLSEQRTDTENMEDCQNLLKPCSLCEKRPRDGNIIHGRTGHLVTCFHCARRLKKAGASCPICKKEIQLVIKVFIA
# Target sequence (Q00987 whole entry, looked up): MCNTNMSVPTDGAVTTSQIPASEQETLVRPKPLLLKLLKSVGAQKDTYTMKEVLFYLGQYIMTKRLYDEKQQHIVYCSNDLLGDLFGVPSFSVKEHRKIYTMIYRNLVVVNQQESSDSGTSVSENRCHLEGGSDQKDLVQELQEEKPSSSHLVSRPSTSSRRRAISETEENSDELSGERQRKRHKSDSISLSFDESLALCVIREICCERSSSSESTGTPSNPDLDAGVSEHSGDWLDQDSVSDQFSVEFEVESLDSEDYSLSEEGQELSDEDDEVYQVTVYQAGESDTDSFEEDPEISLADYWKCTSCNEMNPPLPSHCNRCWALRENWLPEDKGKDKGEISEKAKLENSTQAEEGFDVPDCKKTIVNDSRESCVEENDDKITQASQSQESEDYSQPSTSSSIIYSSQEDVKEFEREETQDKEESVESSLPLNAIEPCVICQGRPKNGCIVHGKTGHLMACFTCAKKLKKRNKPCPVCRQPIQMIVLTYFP
# Hits are given with their value; . = inactive; ? = inconclusive; / = not tested or not shown.
SMILES,CSC inhib,CHOP UPR activ,XBP1 UPR activ,Beta cell apopt,T cruzi inh,Mdm2-MdmX inh
Cc1ccc(CC(=O)O/N=C(\N)Cc2ccc([N+](=O)[O-])cc2)cc1,.,.,.,.,.,.
Cc1ccc(C(=O)/C=C\C(=O)c2ccc(C)cc2)cc1,.,/,/,.,71,/
O=C(CSc1ccccc1)Nc1ccc2sccc2c1,.,.,.,.,.,.
COc1cc(OC)cc(-c2nnc(SCC(=O)N(Cc3ccccc3)C(C)(C)C)o2)c1,113,.,.,.,.,.
CCN(CC)S(=O)(=O)c1ccc(Cl)c(C(=O)Nc2ccc(Cl)cc2[N+](=O)[O-])c1,.,.,.,100,.,.
O=C(N/N=C/c1cc([N+](=O)[O-])ccc1O)c1ccc2c(c1)OCCO2,.,.,.,105,.,.
CSC(=Nc1cccc(C)c1)NC#N,.,.,.,.,.,.
CC(C)(C)OC(=O)C[C@@H]1C/C=C\C[C@@H](CC(=O)N[C@@H](CO)Cc2ccccc2)C(=O)N2CCC[C@@H]2COC1=O,.,.,.,.,/,.
CCCCCCSc1cc(-c2nc3cc(C)ccn3c2NCCCC)ccc1OC,77,.,.,.,.,.
COc1ccc(N(CC(=O)Nc2c(C)n(C)n(-c3ccccc3)c2=O)S(=O)(=O)c2ccc(C)cc2)cc1,.,.,.,.,.,.
O=c1[nH]c(CN2CCN(c3ccccn3)CC2)nc2c(Br)cc(Br)cc12,81,.,.,.,.,.
Cc1ccc(C)c(-n2c(-c3ccc(Br)cc3)csc2=NC(=O)c2ccccc2F)c1,.,.,.,.,64,.
CCCCCCSc1cc(-c2nc3cnccn3c2NCCCC)ccc1OC,105,.,.,.,/,.
CCOc1ccc(CNc2ccc(N3CCCC3)cc2)cc1,.,.,.,108.8,.,.
CC(=O)c1cccc(Nc2cc(C)nc3c(C)cc(C)cc23)c1,.,.,.,.,56,.
COc1ccc(CNC(=O)C2CSC(=O)C2)cc1 (centres undefined),.,.,.,.,56,.
O=C(Nc1ccncc1)C1CCN(S(=O)(=O)c2ccc(Cl)cc2)CC1,.,.,.,.,.,.
CCOC(=O)c1oc2ccc(OC)cc2c1NC(=O)CN1CCN(C)CC1,.,.,.,/,.,.
O=C(c1cnn2c(C(F)(F)F)cc(-c3cccs3)nc12)N1CCN(Cc2ccccc2)CC1,.,.,.,.,74.6,.
CC(C)(C)[C@@H]1C=C(C(=O)N2CCN(Cc3ccc4c(c3)OCO4)CC2)O[C@H](OCc2ccc(CO)cc2)C1,.,.,.,.,.,.
Cc1ccc(O)c(O)c1,.,.,.,.,.,.
CNC(CC(=O)c1ccc([N+](=O)[O-])cc1)C(Cl)(Cl)Cl (centres undefined),76,/,/,.,/,/
CCN(CC)c1ccc(/C=N/NC(=O)Cc2cccs2)c(O)c1,.,/,/,92,.,/
COc1ccccc1/C=C/CN1CCC(n2nccc2NC(=O)CCc2ccccc2)CC1,.,.,.,78.1,.,.
Cc1c(C(=O)O)c2cc(O)ccc2n1-c1ccccc1,.,.,.,.,.,.
SMILES,CSC inhib,CHOP UPR activ,XBP1 UPR activ,Beta cell apopt,T cruzi inh,Mdm2-MdmX inh
COc1ccc(-c2cc(C(F)(F)F)n3ncc(C(=O)Nc4c(C)n(C)n(-c5ccccc5)c4=O)c3n2)cc1,.,.,.,.,.,.
COc1cc(C(=O)Oc2ccccc2/C=N/NC(=O)c2ccc(C)cc2)cc(OC)c1OC,.,.,.,103,.,.
C=CCNCCOCCOc1ccccc1-c1ccccc1,.,.,.,.,.,.
CC1CCN(S(=O)(=O)c2ccc(NC(=O)Cn3nnc(-c4ccccc4)n3)cc2)CC1,.,.,.,.,.,.
CC(=O)c1cccc(CN2CCCC(CCC(=O)NCc3ccc(F)c(F)c3)C2)c1 (centres undefined),.,.,.,.,76,.
COc1ccc(/C=C/C(=O)c2ccc3c(c2)OCCO3)cc1[N+](=O)[O-],.,.,.,.,.,.
O=C(NCCS(=O)(=O)NCc1ccccc1)c1ccc2c(c1)OCO2,/,.,.,.,.,.
CCc1nnc(NC(=O)c2cccc(C(=O)Nc3nnc(CC)s3)n2)s1,.,/,/,76,.,/
Cc1ccc(S(=O)(=O)c2cc3ccc(O)cc3oc2=O)cc1C,.,.,.,.,.,.
Oc1ccccc1/C=N/Nc1ncc(Br)cn1,.,/,/,87.5,.,/
N#CCCN(C(=O)COc1ccc(F)cc1Br)c1ccccc1F,.,.,.,.,.,.
CCOc1ccc(N2CC(C(=O)N3CCN(C(=O)c4ccco4)CC3)CC2=O)cc1 (centres undefined),.,.,.,.,.,.
Cc1nc(C)c(C(=O)N/N=C/c2cc(Br)ccc2O)s1,.,.,.,80,.,.
Cn1c(CSCc2ccccc2)n[nH]c1=S,.,.,.,.,.,.
COc1ccc(NC(=O)c2cccc(Cn3cc(Br)c([N+](=O)[O-])n3)c2)c(C)c1,.,.,.,.,68,.
CC(C)Oc1ccc(C(=O)/C=C2/C(=O)Nc3ccccc32)cc1,101.5,.,.,.,.,.
O=C1NC(=S)S/C1=C\c1ccc(SCc2ccccc2)o1,76,/,/,.,/,/
NC(=O)CC(NC(=O)Cc1ccc(Br)cc1)c1ccc(NC2CCCCCC2)c([N+](=O)[O-])c1 (centres undefined),76,.,.,.,.,.
CC(C)(C)NC(=O)CN(C(=O)CNC(=O)c1cccs1)c1ccc2c(c1)OCCO2,.,.,.,.,.,.
CCOC(=O)/C=C1\NC(C)(C)Cc2cc(OC)c(OC)cc21,/,.,.,.,.,.
CC(=O)Nc1cccc(NC(=O)CSc2ncc(C(=O)Nc3ccc(F)cc3)c(=O)n2C)c1,.,.,.,.,.,.
O=C(NC(=S)Nc1ccc(N2CCCCC2)c(Cl)c1)c1ccc2c(c1)OCCO2,88.6,.,.,/,.,.
CC(=O)c1ccc(N2CCN(C(=O)c3ccc(C(=O)c4ccccc4)cc3)CC2)cc1,/,.,.,/,/,.
Cc1ccc(-n2nnnc2C(Cl)c2nnnn2-c2ccc(C)cc2)cc1,/,/,/,/,55.0,/
COC(=O)c1ccc(Oc2ccc3nnc(C)n3n2)cc1,.,.,.,.,.,.
O=C(O)c1ccccc1C(=O)Nc1ccc(S(=O)(=O)Nc2ccc(F)cc2)cc1,.,.,.,.,.,.
CCOC(=O)c1nc(-c2ccc(OC)c(OC)c2)no1,.,.,.,.,.,.
OCCCCC#Cc1c(-c2ccsc2)sc2ccccc12,99,.,.,.,.,.
